Screening data: PubChem, Sanford-Burnham Center for Chemical Genomics
Compounds with a hit are over-represented: about 2.5% of the library has one in this group of screens.
SENP7 inh – SENP7 protease inhibition | AID 434973 | recombinant SENP7, Z-RLRGG-aminoluciferin luminescence, 40 min | inhibition, % at 5 µM | Q9BQF6 | actives 1.5% (n = 330,000);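 active = inhibition above about 50% at the single test dose, limit read from the data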
SENP8 block-1 – blocks the human protease SENP8; Q96LD8; purified SENP8, Z-RLRGG-aminoluciferin cleavage, luminescence; inhibition, % at 10 µM; actives 1.2% (n = 330,000); in the data active = inhibition above about 50%
Target sequence (Q96LD8 whole entry, looked up): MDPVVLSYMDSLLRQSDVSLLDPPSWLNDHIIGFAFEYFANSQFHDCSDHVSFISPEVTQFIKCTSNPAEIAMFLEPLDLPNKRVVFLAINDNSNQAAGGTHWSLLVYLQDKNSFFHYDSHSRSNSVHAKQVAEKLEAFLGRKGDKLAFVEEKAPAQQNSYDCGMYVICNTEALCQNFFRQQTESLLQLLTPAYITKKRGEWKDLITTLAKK
SENP1 inh – SENP1 (human) catalytic domain inhibition | Q9P0U3 | recombinant SENP1 catalytic domain, CyPet-SUMO1-YPet FRET cleavage | inhibition, % at 10 µM | actives 0.21% (n = 360,000) | AID 624204;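 active = inhibition at least 30% at 10 µM, raw YFP signal under a set limit, fluorescence ratio 0.5 to 1.5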
Target sequence (Q9P0U3 419-644 limits assumed): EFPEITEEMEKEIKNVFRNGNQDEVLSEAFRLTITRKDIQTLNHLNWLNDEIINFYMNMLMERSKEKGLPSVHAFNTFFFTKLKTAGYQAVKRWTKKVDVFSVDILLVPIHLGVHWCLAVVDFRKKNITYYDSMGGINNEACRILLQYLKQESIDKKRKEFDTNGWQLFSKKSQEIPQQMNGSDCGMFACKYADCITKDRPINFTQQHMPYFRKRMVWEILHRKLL
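Material – human SENP1 catalytic domain · Input – SENP1 enzyme, 20 pM final · Compound dosing – single concentration of 10 µM compound, 0.5% DMSO final · Timing – enzyme reaction for 50 min at room temperature, dark · Measured by – FRET fluorescence in CFP and YFP emission channels · Control set – no-enzyme wells low, DMSO-plus-enzyme wells high control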
SENP8 block-2 – blocks human SENP8 cleavage of Nedd8 substrate | actives 0.64% (n = 360,000) | recombinant SENP8, Nedd8 substrate fluorescence | Q96LD8 | inhibition, % at 20 µM | AID 602440; in the data active = inhibition mostly above about 40%, no sharp cut-off; inactive = mostly below about 27%
SENP6 inh – blocks the human protease SENP6. Recombinant SENP6 catalytic domain, aminoluciferin luminescence. AID 2599. inhibition, % at 10 µM. Q9GZR1. actives 1.8% (n = 330,000);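 active = inhibition above about 50% at the single tested dose, limit read from the data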
SENP8 confirm – confirmation of human SENP8 protease inhibitors; actives 40% (n = 6,200); inhibition, % at 12.5 µM; Recombinant SENP8, Z-RLRGG-aminoluciferin luminescence, 60 min; shares compounds with SENP7 inh;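 active = mean inhibition across replicates above about 50%, limit read from the data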
SENP6 conf – confirmation of human SENP6 protease inhibitors; shares compounds with SENP7 inh; recombinant SENP6, Z-RLRGG-aminoluciferin luminescence; inhibition, % at 12.5 µM; actives 58% (n = 6,200); AID 488915
SENP7 conf – human SENP7 inhibition, confirmed; shares compounds with SENP7 inh; recombinant SENP7, Z-RLRGG-aminoluciferin luminescence, 40 min; inhibition, % at 12.5 µM; actives 69% (n = 6,200)
Casp3 select – caspase-3 inhibition (SENP selectivity assay) | purified caspase-3, Z-DEVD-aminoluciferin luminescence, 60 min | actives 60% (n = 6,200) | shares compounds with SENP7 inh | inhibition, % at 12.5 µM;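 active = mean inhibition above about 50%, limit read from the data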
Target sequence (P42574 28-227 limits assumed): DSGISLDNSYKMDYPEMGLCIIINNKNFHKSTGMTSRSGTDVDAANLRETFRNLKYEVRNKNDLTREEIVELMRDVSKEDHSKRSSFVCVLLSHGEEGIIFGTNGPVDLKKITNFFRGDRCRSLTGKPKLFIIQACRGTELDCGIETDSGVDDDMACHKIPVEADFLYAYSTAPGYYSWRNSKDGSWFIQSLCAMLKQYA
SENP luc ctr – interferes with luciferase luminescence in SENP counter-screen | shares compounds with SENP7 inh | Pre-incubated SENP8/Z-RLRGG-aminoluciferin, luciferase luminescence interference | inhibition, % at 12.5 µM | actives 39% (n = 6,200);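 active = mean inhibition above about 50% when retested at one dose, limit read from the data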
Each line names hits and unclear results; the compound was inactive in the other large screens (follow-up assays come after a bar, where shown).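 Rule for the calls, unless noted: active = mean inhibition above about 50% in the one-dose retest (limit read from the data); inactive = the rest.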

Cn1ncc2c(=O)[nH]c(N)nc21	none (no result: SENP7 inh, SENP8 block-1, SENP6 inh)
COc1cc2c(c(OC)c1OC)C(c1ccc(C)cc1)CC(=O)O2 (stereo not given)	none (no result: SENP8 block-1, SENP6 inh)
O=c1c2c(nc3cc(-c4ccc(F)cc4)[nH]n13)CCCC2	SENP7 inh 55, SENP6 inh 54 | SENP8 confirm inactive | SENP6 conf inactive | SENP7 conf inactive | Casp3 select inactive | SENP luc ctr inactive
CCOc1ccc(-c2ccc(SCC)nn2)cc1	SENP7 inh 90, SENP8 block-1 80, SENP6 inh 65 | SENP8 confirm 59 | SENP6 conf 68 | SENP7 conf 85 | Casp3 select 74 | SENP luc ctr inactive
CC(=O)c1cccc(NC(=O)COc2ccccc2)c1	none
COc1cccc(C(O)c2nc(-c3cccc(F)c3)cs2)c1 (stereo not given)	none (no result: SENP7 inh, SENP8 block-1, SENP6 inh)
CCOc1ccc(NC(=O)c2nsc(Cl)c2Cl)cc1	none
CN(C)c1ccc(/C=C/C(=O)c2ccc(O)cc2)cc1	none (no result: SENP7 inh, SENP8 block-1, SENP6 inh)
O=C(COC(=O)c1ccccn1)Nc1ncc(C(F)(F)F)cc1Cl	none
Cc1ccnc(NC(=O)c2cc3cc(F)ccc3s2)c1	SENP7 inh 73.1, SENP8 block-1 73.1, SENP6 inh 87.1 | SENP8 confirm 78.8 | SENP6 conf 78.2 | SENP7 conf 94.8 | Casp3 select 72.6 | SENP luc ctr 59.6
Cc1ccnc(NC(=O)CCC(=O)c2cccs2)c1	SENP7 inh 56, SENP8 block-1 75, SENP6 inh 87 | SENP8 confirm 92 | SENP6 conf 91 | SENP7 conf 99 | Casp3 select 95 | SENP luc ctr 91
CSc1cccc(NC(=O)Nc2ccccc2C(N)=O)c1	SENP7 inh 78, SENP8 block-1 64, SENP6 inh 77 | SENP8 confirm inactive | SENP6 conf 64 | SENP7 conf 87 | Casp3 select 63 | SENP luc ctr inactive
CCC(=NCc1ccco1)c1c(C(F)(F)F)[nH]n(-c2nc3ccccc3s2)c1=O	SENP7 inh 96, SENP8 block-1 88, SENP6 inh 96 | SENP8 confirm 73 | SENP6 conf 70 | SENP7 conf 90 | Casp3 select 90 | SENP luc ctr 81
Cc1cnc(C(=O)Nc2ccc(C(C)C)cc2)cn1	none
Fc1ccc(-c2nnc(-c3ccc(Cl)cc3)o2)cc1	SENP7 inh 55.5 | SENP8 confirm inactive | SENP6 conf inactive | SENP7 conf inactive | Casp3 select inactive | SENP luc ctr inactive
CN=CC1=C(O)c2ccccc2C1=O	none
CC(=Nc1ccccc1)c1sc2ccccc2c1O	SENP7 inh 76, SENP8 block-1 80, SENP6 inh 85 | SENP8 confirm 88 | SENP6 conf 88 | SENP7 conf 98 | Casp3 select 77 | SENP luc ctr 76
COCCCNc1ccn2nc(-c3ccc(OCc4ccccc4)cc3)cc2n1	none (no result: SENP7 inh, SENP8 block-1, SENP6 inh)
Cc1ccccc1CC(=O)Nc1ccc(S(=O)(=O)N2CCOCC2)cc1	none
Cc1ccc(-c2csc(NC(=O)c3ccccc3F)c2C(=O)O)cc1	SENP8 block-1 80.0, SENP6 inh 82.4 | SENP8 confirm inactive | SENP6 conf 85.3 | SENP7 conf 93.2 | Casp3 select 83.6 | SENP luc ctr 59.3
COc1cc(C2N=C(c3ccccc3)NO2)cc(Br)c1O (stereo not given)	SENP8 block-1 77, SENP6 inh 91 | SENP8 confirm 85 | SENP6 conf 84 | SENP7 conf 92 | Casp3 select 58 | SENP luc ctr 85
Cc1ccc(-n2ncc3c(=O)n(CC(N)=O)cnc32)cc1C	none
COc1ccc(CCC(=O)Nc2sccc2C#N)cc1	SENP7 inh 87, SENP8 block-1 80, SENP6 inh 86 (no result: SENP1 inh, SENP8 block-2) | SENP8 confirm 84 | SENP6 conf 85 | SENP7 conf 98 | Casp3 select 89 | SENP luc ctr 59
Cc1ccccc1NC(=O)NNC(=O)CCc1ccccc1	none
O=C(/C=C/Nc1ccc(F)c(Cl)c1)c1ccccc1	SENP7 inh 65, SENP6 inh 71 | SENP8 confirm inactive | SENP6 conf inactive | SENP7 conf 87 | Casp3 select 58 | SENP luc ctr inactive
CC1(C)CC(=O)c2sc(NC(=O)c3cccs3)nc2C1	SENP7 inh 66, SENP8 block-1 52, SENP6 inh 80 | SENP8 confirm 63 | SENP6 conf 64 | SENP7 conf 88 | Casp3 select 87 | SENP luc ctr inactive
Cc1ccc(O)c(N/C=C/C(=O)c2ccc(F)cc2)c1	SENP7 inh 68.4, SENP8 block-1 79.6, SENP6 inh 82.4 | SENP8 confirm 61.1 | SENP6 conf 79.7 | SENP7 conf 95.3 | Casp3 select 67.1 | SENP luc ctr inactive
CC1=C(C(=O)OCCC(C)C)C(c2ccc3c(c2)OCO3)NC(=O)N1 (stereo not given)	none
O=C(/C=C/c1ccc(O)cc1)c1ccc(NC2=C(N3CCCCC3)C(=O)c3ccccc3C2=O)cc1	SENP8 block-1 67, SENP6 inh 76 | SENP8 confirm 64 | SENP6 conf 85 | SENP7 conf 77 | Casp3 select 95 | SENP luc ctr 84
O=c1oc2cc(O)c(Cl)cc2c2ccccc12	SENP6 inh 60.9 | SENP8 confirm 50.2 | SENP6 conf inactive | SENP7 conf 73.3 | Casp3 select 67.9 | SENP luc ctr inactive
COc1cccc(NC(=O)Nc2ccccc2Br)c1	SENP7 inh 82.2, SENP8 block-1 66.0, SENP6 inh 89.5 | SENP8 confirm 76.6 | SENP6 conf 77.9 | SENP7 conf 93.8 | Casp3 select 69.8 | SENP luc ctr inactive
CCc1cc(C(=O)NNC(=S)Nc2cccc(C)c2)cs1	SENP7 inh 56.1, SENP6 inh 74.5 | SENP8 confirm inactive | SENP6 conf inactive | SENP7 conf inactive | Casp3 select inactive | SENP luc ctr inactive
CC(=O)Oc1ccc(-c2nc(-c3cccnc3)no2)cc1	SENP7 inh 100, SENP8 block-1 98, SENP6 inh 96 | SENP8 confirm 97 | SENP6 conf 99 | SENP7 conf 103 | Casp3 select 98 | SENP luc ctr inactive
CC(=O)Nc1cc2nn(-c3ccccc3)nc2cc1Cl	SENP7 inh 76, SENP6 inh 69 | SENP8 confirm inactive | SENP6 conf inactive | SENP7 conf inactive | Casp3 select inactive | SENP luc ctr inactive
